Experimental findings from ChEMBL document CHEMBL1144264, “Structure-activity relationship studies on ortho-substituted cinnamic acids, a new class of selective EP(3) antagonists” (Bioorg Med Chem Lett, 2005) are described below.

The target in series [1] is Prostaglandin E2 receptor EP2 subtype (Homo sapiens, UniProt P43116). The series is described as follows: Binding affinity for human prostanoid EP2 receptor.
For series [2], the target named is Prostaglandin E2 receptor EP4 subtype (Homo sapiens, UniProt P35408). As to the kind of experiment: Binding affinity for human prostanoid EP4 receptor.
Sequence of Prostaglandin E2 receptor EP4 subtype (P35408 whole entry): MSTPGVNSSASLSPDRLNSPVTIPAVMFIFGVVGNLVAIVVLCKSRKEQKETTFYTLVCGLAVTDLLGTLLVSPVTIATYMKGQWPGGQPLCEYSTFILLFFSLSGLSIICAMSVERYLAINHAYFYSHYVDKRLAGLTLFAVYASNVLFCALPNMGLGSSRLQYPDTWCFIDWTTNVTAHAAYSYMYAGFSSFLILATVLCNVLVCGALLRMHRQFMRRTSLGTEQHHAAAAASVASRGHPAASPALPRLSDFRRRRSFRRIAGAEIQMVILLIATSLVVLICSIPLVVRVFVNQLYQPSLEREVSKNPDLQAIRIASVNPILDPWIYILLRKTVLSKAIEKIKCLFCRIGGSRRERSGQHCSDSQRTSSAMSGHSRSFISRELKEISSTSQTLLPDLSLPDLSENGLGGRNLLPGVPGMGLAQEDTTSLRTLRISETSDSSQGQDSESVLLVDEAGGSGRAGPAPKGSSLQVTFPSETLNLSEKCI
In series [3] the target is T1, Prostaglandin E2 receptor EP3 subtype (Homo sapiens, UniProt P43115).
T1 sequence (P43115 whole entry): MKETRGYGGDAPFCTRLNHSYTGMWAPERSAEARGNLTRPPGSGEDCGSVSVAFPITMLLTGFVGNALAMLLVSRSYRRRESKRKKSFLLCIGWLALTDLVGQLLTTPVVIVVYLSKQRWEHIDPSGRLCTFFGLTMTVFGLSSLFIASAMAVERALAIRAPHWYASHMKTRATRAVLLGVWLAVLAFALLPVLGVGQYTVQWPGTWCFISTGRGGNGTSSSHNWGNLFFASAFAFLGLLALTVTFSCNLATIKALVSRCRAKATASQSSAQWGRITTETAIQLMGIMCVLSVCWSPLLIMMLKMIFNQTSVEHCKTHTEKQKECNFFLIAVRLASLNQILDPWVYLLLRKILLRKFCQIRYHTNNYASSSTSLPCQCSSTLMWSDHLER
As to the kind of experiment: Binding affinity for human prostanoid EP3 receptor.

For series [4], the system named is HEK293. The series is described as follows: Inhibition of c-AMP production in HEK (EBNA) cells was determined by c-AMP assay. Type of series: functional, HEK293-EBNA. As to conditions: Homo sapiens. The essentials:
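Functional cAMP read-out in HEK (EBNA) cells expressing the receptor: antagonism scored as reversal of EP3-mediated inhibition of cAMP production; EP2 activity scored as stimulation of cAMP production.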

The target of series [5] is T2, Prostaglandin E2 receptor EP1 subtype (Homo sapiens, UniProt P34995).
T2 sequence (P34995 whole entry): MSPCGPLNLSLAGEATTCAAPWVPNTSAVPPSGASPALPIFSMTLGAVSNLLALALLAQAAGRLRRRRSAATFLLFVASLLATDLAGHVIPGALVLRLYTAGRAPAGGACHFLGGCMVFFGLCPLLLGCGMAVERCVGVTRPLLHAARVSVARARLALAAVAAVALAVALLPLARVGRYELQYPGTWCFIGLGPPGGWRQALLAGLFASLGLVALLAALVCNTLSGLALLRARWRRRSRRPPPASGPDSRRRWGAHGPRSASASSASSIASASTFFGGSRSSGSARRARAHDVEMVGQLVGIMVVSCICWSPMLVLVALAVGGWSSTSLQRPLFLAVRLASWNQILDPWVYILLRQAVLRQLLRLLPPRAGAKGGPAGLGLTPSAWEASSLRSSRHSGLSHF
The series is described as follows: Binding affinity for human prostanoid EP1 receptor.

Series [6] in a line: Maximum concentration in rats after 10 mg/kg peroral and 5 mg/kg intravenous administration as sodium salts. In kind it is ADME, organism-based. As to conditions: rat, in vivo, po. A digest of the protocol: (§1)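 Male Sprague–Dawley rats, 300–400 g. Oral bioavailability, clearance (mL/min/kg), Cmax (µM, with time of peak) and half-life derived from plasma profiles.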
For series [7], the system named is HEK293. As to the kind of experiment: Stimulation of c-AMP production in HEK (EBNA) cells was determined by c-AMP assay. As to conditions: Homo sapiens.
Series [8] is described as follows: Clearance in rats after 10 mg/kg peroral and 5 mg/kg intravenous administration as sodium salts. Type of series: ADME, organism-based. As to conditions: rat, in vivo. A digest of the protocol:
as §1

The nature of series [9]: Bioavailability in rat (dose 10 mg/kg p.o. and 5 mg/kg i.v.) (dosed as sodium salt). Type of series: ADME, organism-based. Particulars: in vivo, po. A digest of the protocol:
as §1

Series [10] can be described thus: Half life in rats after 10 mg/kg peroral and 5 mg/kg intravenous administration as sodium salts. Type of series: ADME, organism-based. Particulars: rat, in vivo. A digest of the protocol:
as §1

Structures are written as SMILES.

Sequence of Prostaglandin E2 receptor EP2 subtype (P43116 whole entry): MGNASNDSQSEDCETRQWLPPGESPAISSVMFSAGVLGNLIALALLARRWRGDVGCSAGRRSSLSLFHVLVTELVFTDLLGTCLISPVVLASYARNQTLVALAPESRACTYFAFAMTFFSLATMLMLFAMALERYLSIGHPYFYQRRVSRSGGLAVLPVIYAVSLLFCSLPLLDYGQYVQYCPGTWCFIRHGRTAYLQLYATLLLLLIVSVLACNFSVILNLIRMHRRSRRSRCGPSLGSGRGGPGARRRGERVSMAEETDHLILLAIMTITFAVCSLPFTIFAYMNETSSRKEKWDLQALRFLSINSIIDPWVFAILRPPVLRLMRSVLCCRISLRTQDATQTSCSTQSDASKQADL

As usually defined, the Ki is a measure of affinity in units of concentration, obtained from inhibition or displacement. With `O=C(O)/C=C/c1ccccc1/C=C/Cc1ccccc1OCc1ccccc1.O=C(O)/C=C/c1ccccc1C/C=C\c1ccccc1OCc1ccccc1`, the Ki in series [1] stood at 680 nM; in series [2], 1000 nM; in [3], 25 nM; in [5] it was 24000 nM. Also, the Kb with HEK293 [4] was 50 nM.
Turning to `COc1cc(/C=C\Cc2ccccc2/C=C/C(=O)O)ccc1OCc1ccccc1.COc1cc(C/C=C/c2ccccc2/C=C/C(=O)O)ccc1OCc1ccccc1`, the Ki in series [1] is 750 nM; in series [2], 610 nM; in series [3], 8 nM; in series [5], more than 20000 nM. The Kb in the series with HEK293 [4] was found to be 6 nM.
For the compound `O=C(O)/C=C/c1ccccc1/C=C/Cc1ccccc1.O=C(O)/C=C/c1ccccc1C/C=C/c1ccccc1`, the Ki in series [1] is 1400 nM; in series [2], 4400 nM; in series [3] it was 100 nM; in series [5], more than 100000 nM.
The like results for `O=C(O)/C=C/c1ccccc1/C=C/Cc1cccc(CO)c1OCc1c(Cl)cccc1Cl.O=C(O)/C=C/c1ccccc1C/C=C/c1cccc(CO)c1OCc1c(Cl)cccc1Cl` were, in that order, 2500 nM, 740 nM, 13 nM and 7100 nM.
Regarding `Cc1cccc(C(O)/C=C/c2ccccc2/C=C/C(=O)O)c1OCc1c(Cl)cccc1Cl` (configuration not stated), the inhibition constant Ki was 3900 nM in series [1], 1000 nM in [2], 9 nM in [3] and 13000 nM in [5]. Moreover, in the series with HEK293 [4], the Kb came to 30 nM.
Consider `Cc1cccc(/C=C\Cc2ccccc2C(=O)O)c1OCc1ccccc1.Cc1cccc(C/C=C/c2ccccc2C(=O)O)c1OCc1ccccc1`, for which the Ki in [1] stood at 7100 nM; in series [2], 5700 nM; in series [3] it was 2700 nM; in series [5], 16000 nM.
On to `Cc1cccc(CCCc2ccccc2/C=C/C(=O)O)c1OCc1ccccc1`, for which the inhibition constant (Ki) in [1] was 380 nM; in [2], 2900 nM; in [3], 13 nM; in [5], more than 10000 nM. In the series with HEK293 [4], this compound had a Kb of 38 nM.
For the compound `Cc1cccc(/C=C/Cc2ccccc2CC(=O)O)c1OCc1ccccc1.Cc1cccc(C/C=C/c2ccccc2CC(=O)O)c1OCc1ccccc1`, the inhibition constant Ki in series [1] turned out to be 2900 nM; in series [2], 4300 nM; in [3], 3400 nM; in series [5] it was 21000 nM.
Take `Cc1cccc(/C=C/Cc2ccccc2/C=C/C(=O)O)c1OCc1ccccc1`: the Kb in the series on HEK293 [4] came out at 17 nM.
For the compound `Cc1cccc(/C=C/Cc2ccccc2/C=C/C(=O)O)c1OCc1ccccc1.Cc1cccc(C/C=C/c2ccccc2/C=C/C(=O)O)c1OCc1ccccc1` (stereo in doubt; 2a), the Ki was found to be 550 nM in series [1], 1200 nM in [2] and 13 nM in series [3].
The Cmax is the highest concentration seen after dosing. The term bioavailability denotes the share of a dose that reaches the circulation, judged against a reference dose that is usually intravenous. The half-life is the time needed for the level to fall by half in the phase considered. Regarding `O=C(O)/C=C/c1ccccc1/C=C/c1ccccc1OCc1ccccc1`, the maximum concentration (Cmax) in series [6] was 1.7 µM. The Kb in the series with HEK293 [7] worked out at 3 nM. In addition, the clearance in series [8] amounted to 16 mL/min/kg. Moreover, the Ki was 8 nM in series [1], 2800 nM in series [2], 1400 nM in series [3] and 45000 nM in series [5]. The bioavailability in series [9] came to 17%. For the same compound, the half-life in [10] was 2 h.
Consider `CC(=O)c1ccc(OCc2ccccc2)c(/C=C/Cc2ccccc2/C=C/C(=O)O)c1.CC(=O)c1ccc(OCc2ccccc2)c(C/C=C/c2ccccc2/C=C/C(=O)O)c1`, for which the Ki came out at 8700 nM in series [1], 830 nM in series [2], 260 nM in series [3] and 2800 nM in [5].
For `COc1cccc(CCCc2ccccc2/C=C/C(=O)O)c1OCc1ccccc1`, the Ki was 1100 nM in series [1], 4300 nM in series [2], 19 nM in series [3] and more than 9000 nM in series [5]. This compound returned a Kb in the series on HEK293 [4] of 29 nM.
Consider `COc1ccc(/C=C/Cc2ccccc2/C=C/C(=O)O)cc1.COc1ccc(C/C=C/c2ccccc2/C=C/C(=O)O)cc1`, for which the Ki in series [1] is 2500 nM; in series [2], 6200 nM; in series [3], 68 nM; in series [5], more than 100000 nM.
As for `Cc1cccc(/C=C/Cc2ccccc2/C=C/C(=O)O)c1OCc1ccc(F)cc1`, the Ki came out at 4100 nM in series [1], 2400 nM in [2], 7 nM in series [3] and 17000 nM in series [5]. This compound registered a Kb with HEK293 [4] of 4 nM.
As for `Cc1cccc(/C=C/Cc2ccc(/C=C/C(=O)O)cc2)c1OCc1ccccc1.Cc1cccc(C/C=C\c2ccc(/C=C/C(=O)O)cc2)c1OCc1ccccc1`, the inhibition constant (Ki) in [1] is 1700 nM; in series [2], 5500 nM; in [3] it was 2900 nM; in series [5], more than 30000 nM.
Turning to `Cc1cccc(/C=C/Cc2cccc(/C=C/C(=O)O)c2)c1OCc1ccccc1.Cc1cccc(C/C=C/c2cccc(/C=C/C(=O)O)c2)c1OCc1ccccc1`, the Ki turned out to be 630 nM in series [1], 3100 nM in series [2], 2000 nM in series [3] and 21000 nM in series [5].
As for `O=C(O)/C=C/c1ccccc1/C=C/Cc1cccc(OCc2ccccc2)c1.O=C(O)/C=C/c1ccccc1C/C=C\c1cccc(OCc2ccccc2)c1`, the Ki in series [1] turned out to be 18 nM; in [2], 450 nM; in series [3] it was 50 nM; in [5] it was 14000 nM. Also, the Kb in the series with HEK293 [4] was 62 nM.
In the case of `Cc1cccc(/C=C/Cc2ccccc2/C=C/C(=O)O)c1OCc1ccccc1.Cc1cccc(C/C=C/c2ccccc2/C=C/C(=O)O)c1OCc1ccccc1` (stereo in doubt; 2a/3a), the Cmax in [6] was determined as 22 µM. Further, the clearance in series [8] was 10 mL/min/kg. Further, the Ki turned out to be 860 nM in series [1], 2000 nM in [2], 9 nM in series [3] and 19000 nM in series [5]. For the same compound, the bioavailability in series [9] amounted to 97%. In addition, in series [10], the half-life was 2 h. Further, the Kb with HEK293 [4] stood at 32 nM.
In the case of `Cc1cccc(CCCc2ccccc2CCC(=O)O)c1OCc1ccccc1`, the Ki in series [1] was found to be 940 nM; in series [2], 440 nM; in series [3], 65 nM; in series [5], 23000 nM.
With `Cc1cccc(/C=C/Cc2ccccc2/C=C/C(=O)O)c1O`, the Ki in series [1] amounted to 7300 nM; in series [2], 1600 nM; in [3] it was 10 nM; in [5] it was 68000 nM. The Kb with HEK293 [4] was found to be 28 nM.
Turning to `Cc1cccc(/C=C/Cc2ccccc2/C=C/C(=O)O)c1OCc1c(Cl)cccc1Cl`, the Cmax in [6] stood at 25 µM. For the same compound, the clearance in series [8] came out at 5.8 mL/min/kg. Besides, the Ki stood at 5400 nM in [1], 620 nM in series [2], 3 nM in series [3] and 6700 nM in series [5]. Also, in series [9], the bioavailability was 74%. For the same compound, the half-life in [10] is 2 h. Besides, the Kb in the series on HEK293 [4] was 6 nM.
Take `Cc1cccc(/C=C/C(O)c2ccccc2/C=C/C(=O)O)c1OCc1c(Cl)cccc1Cl` (configuration not stated): the inhibition constant (Ki) in series [1] was found to be 2100 nM; in series [2], 930 nM; in series [3], 10 nM; in series [5], 3000 nM. Besides, the Kb in the series with HEK293 [4] is 30 nM.
